In ChEMBL document CHEMBL1158785, “Polyoxygenated steroids from the gorgonian Isis hippuris” (J Nat Prod, 2005):
≈ marks a conversion by molar mass, not a printed value.

What was measured:
MCF7 = assay: Cytotoxicity against human MCF7 cells after 3 days by MTT assay; assay type: functional, cell-based; conditions: MCF7, 72 h
Outline: (§1)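 Freshly trypsinized cells seeded at 5000-10 000 per well, compounds added from DMSO-diluted stock; 3 days culture. Attached cells then given MTT (0.5 mg/mL, 1 h), formazan dissolved in DMSO, absorbance read at 550 nm. IC50 taken as concentration reducing cell growth by 50%.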

HepG2 = assay: Cytotoxicity against human HepG2 cells after 3 days by MTT assay; assay type: functional, cell-based; conditions: HepG2, 72 h; outline: as §1
[1] = Cytotoxicity against human Hep3B cells after 3 days by MTT assay; assay type: functional, cell-based, Hep 3B2; conditions: 72 h; outline: as §1
MDA-MB-231 = assay: Cytotoxicity against human MDA-MB-231 cells after 3 days by MTT assay; assay type: functional, cell-based; conditions: MDA-MB-231, 72 h; outline: as §1

Compound	IC50 (MCF7) [µg/mL]	IC50 (HepG2) [µg/mL]	IC50 [1] [µg/mL]	IC50 (MDA-MB-231) [µg/mL]
C[C@H]1C[C@]2(O[C@H]3C[C@H]4[C@@H]5CC[C@H]6C[C@H](O)[C@H](O)C[C@]6(C)[C@H]5[C@@H](O)C[C@@]45C(=O)O[C@]2(C)[C@@H]35)OC1(C)C	> 30	> 30	23.8 (≈ 48.6 µM)	> 30
CC(=O)O[C@@H]1CC[C@@]2(C)[C@@H](CC[C@@H]3[C@@H]2[C@@H]2C[C@]45[C@H](O2)O[C@]2(C)[C@H]4[C@H](C[C@@H]35)O[C@]23C[C@H](C)C(C)(C)O3)C1	> 20	> 20		> 20
CC(=O)O[C@H]1C[C@@H]2CC[C@@H]3[C@H]([C@@H](O)C[C@]45[C@H](O)O[C@]6(C)[C@H]4[C@H](C[C@@H]35)O[C@]63C[C@H](C)C(C)(C)O3)[C@@]2(C)C[C@H]1OC(C)=O	11.4 (≈ 19.7 µM)	> 20		> 20
CC(=O)O[C@H]1C[C@@H]2CC[C@@H]3[C@H]([C@@H]4C[C@]56[C@H](O4)O[C@]4(C)[C@H]5[C@H](C[C@@H]36)O[C@]43C[C@H](C)C(C)(C)O3)[C@@]2(C)C[C@H]1OC(C)=O	> 20	> 20		> 20
CC(=O)O[C@@H]1C[C@@]2(C)[C@@H](CC[C@@H]3[C@@H]2[C@@H](O)C[C@]24C(=O)O[C@]5(C)[C@H]2[C@H](C[C@@H]34)O[C@]52C[C@H](C)C(C)(C)O2)C[C@@H]1O	> 30	27.6 (≈ 51.8 µM)	> 30	> 30
C[C@H]1C[C@]2(O[C@H]3C[C@H]4[C@@H]5CC[C@H]6C[C@H](O)CC[C@]6(C)[C@H]5[C@@H](O)C[C@@]45C(=O)O[C@]2(C)[C@@H]35)OC1(C)C	> 20	> 20		> 20
CC(=O)O[C@@H]1C[C@@]2(C)[C@@H](CC[C@@H]3[C@@H]2[C@@H](O)C[C@@]2(C)[C@H]3C[C@@H]3O[C@@]4(C[C@H](C)C(C)(C)O4)[C@](C)(O)[C@@H]32)C[C@@H]1O	0.53 (≈ 1.02 µM)	0.56 (≈ 1.08 µM)	0.1 (≈ 0.192 µM)	0.41 (≈ 0.787 µM)
CC(=O)O[C@@H]1CC[C@@]2(C)[C@@H](CC[C@@H]3[C@@H]2[C@@H](O)C[C@]24[C@H](O)O[C@]5(C)[C@H]2[C@H](C[C@@H]34)O[C@]52C[C@H](C)C(C)(C)O2)C1 [HIPPURISTANOHEMIACETAL]	12.7 (≈ 24.5 µM)	> 20		> 20
CC(=O)O[C@@H]1C[C@@]2(C)[C@@H](CC[C@@H]3[C@@H]2[C@@H](O)C[C@@]2(C)[C@H]3C[C@@H]3O[C@]4(C[C@H](C)C(C)(C)O4)[C@](C)(O)[C@@H]32)C[C@@H]1O [EPIHIPPURIN 1]	4.54 (≈ 8.72 µM)	4.64 (≈ 8.91 µM)	0.68 (≈ 1.31 µM)	2.64 (≈ 5.07 µM)
CC(=O)O[C@H]1C[C@@H]2CC[C@@H]3[C@H]([C@@H](O)C[C@]45C(=O)O[C@]6(C)[C@H]4[C@H](C[C@@H]35)O[C@]63C[C@H](C)C(C)(C)O3)[C@@]2(C)C[C@H]1OC(C)=O	19.6 (≈ 34.1 µM)	> 20		> 20
CC(=O)O[C@H]1C[C@@H]2CC[C@@H]3[C@H]([C@@H](O)C[C@@]4(C)[C@H]3C[C@@H]3O[C@@]5(C[C@H](C)C(C)(C)O5)[C@](C)(O)[C@@H]34)[C@@]2(C)C[C@H]1O	1.07 (≈ 2.05 µM)	0.72 (≈ 1.38 µM)	0.46 (≈ 0.883 µM)	0.21 (≈ 0.403 µM)
CC(=O)O[C@H]1C[C@@H]2CC[C@@H]3[C@H]([C@@H](O)C[C@@]4(C)[C@H]3C[C@@H]3O[C@]5(C[C@H](C)C(C)(C)O5)[C@](C)(O)[C@@H]34)[C@@]2(C)C[C@H]1O	2.41 (≈ 4.63 µM)	2.06 (≈ 3.96 µM)	1.46 (≈ 2.8 µM)	0.74 (≈ 1.42 µM)
C[C@H]1C[C@]2(O[C@H]3C[C@H]4[C@@H]5CC[C@H]6C[C@H](O)[C@H](O)C[C@]6(C)[C@H]5[C@@H](O)C[C@]4(C)[C@H]3[C@@]2(C)O)OC1(C)C	0.59 (≈ 1.23 µM)	0.62 (≈ 1.3 µM)	0.77 (≈ 1.61 µM)	0.75 (≈ 1.57 µM)
CC(=O)O[C@@H]1CC[C@@]2(C)[C@@H](CC[C@@H]3[C@@H]2[C@@H](O)C[C@]24C(=O)O[C@]5(C)[C@H]2[C@H](C[C@@H]34)O[C@]52C[C@H](C)C(C)(C)O2)C1	> 20	> 20		> 20
C[C@H]1C[C@]2(O[C@H]3C[C@H]4[C@@H]5CC[C@H]6C[C@H](O)CC[C@]6(C)[C@H]5[C@@H](O)C[C@]4(C)[C@H]3[C@@]2(C)O)OC1(C)C [EPIHIPPURISTANOL]	0.2 (≈ 0.432 µM)	0.08 (≈ 0.173 µM)	0.1 (≈ 0.216 µM)	0.13 (≈ 0.281 µM)
